# From PMC8525972 (mAbs, 2021)
# Columns and labels:
# human IgG [1] = experiment: Fluorescence polarization mix-and-read assay, human IgG titration; assay type: binding; details: 50 nM probe, human IgG 0 to 2.5 g/L
# How it was run: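 Fluorescein-labelled probes (Fc-III peptide, protein G, peptide-H) at 50 nM mixed with human IgG at 0–2.5 g/L in PBS. Polarisation read immediately at Ex 485/Em 535 nm. mP is (I∥ − I⊥)/(I∥ + I⊥) × 1000. Curves fitted with a 4-parameter logistic.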
# murine-IgG1 = experiment: Fluorescence intensity, murine IgG1 in CHO cell culture fluid; assay type: binding
# How it was run: (§1)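 CHO-S cells grown in CD CHO medium with 4 mM L-glutamine to 3.31 × 10^6 cells/mL at 96.1% viability. Fluid clarified by 8000×g for 30 min, then 0.2 µm filtration. Antibody spiked into this fluid and mixed 1:1 with 100 nM Fc-III probe in PBS; read immediately at Ex 485/Em 535 nm. Detection limit is signal above blank + 3 StdDev of blank.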
# [2] = Fluorescence intensity of probe with hydroxypropyl-β-cyclodextrin; assay type: physicochemical; details: 50 nM probe; increasing HP-β-cyclodextrin
# polyclonal human IgG [3] = experiment: Fluorescence polarization, human IgG in CHO cell culture fluid; assay type: binding; details: 100 nM probe in CHO-CCF
# polyclonal human IgG [4] = experiment: Fluorescence intensity, human IgG in CHO cell culture fluid; assay type: binding
# How it was run: as §1
# IgG [5] = details: cited from earlier work
# human IgG [6] = experiment: Fluorescence intensity mix-and-read assay, human IgG titration; assay type: binding
# How it was run: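 Human IgG (0–2.5 g/L) diluted in PBS and mixed 1:1 with fluorescein-Ahx-labelled Fc-III peptide probe in PBS; probe tested at 25–500 nM, and at 50 nM and 2000 nM for linear quantitation. Plate read immediately, intensity at Ex 485/Em 535 nm. Normalised intensity is the fold change over probe alone without IgG.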
# murine IgG1 = details: ref [41]; cited from earlier work
# [7] = biological target: adalimumab biosimilar IgG1 (Homo sapiens, UniProt P01857); experiment: Fluorescence intensity, adalimumab biosimilar in CHO cell culture fluid; assay type: binding
# How it was run: as §1
# human IgG [8] = details: ref [40],[41]; cited from earlier work
# human-IgG = experiment: SpA competition with Fc-III probe/human IgG mixture, fluorescence intensity; assay type: binding; details: IgG 0.005 g/L (30 nM), Fc-III probe 50 nM, 120 min
# How it was run: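 Unlabelled SpA serially diluted in PBS and added at 0.02 nM–1 µM final to human IgG (33 nM, 0.005 g/L) plus Fc-III probe (50 nM). PBS alone served as negative control. Incubated 120 min for equilibration, then fluorescence intensity read at Ex 485/Em 535 nm.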
# IgG [9] = details: ref [16],[17]; cited from earlier work
# Chain of adalimumab biosimilar IgG1 (P01857 1-330 isoform P01857-1, other chains not shown): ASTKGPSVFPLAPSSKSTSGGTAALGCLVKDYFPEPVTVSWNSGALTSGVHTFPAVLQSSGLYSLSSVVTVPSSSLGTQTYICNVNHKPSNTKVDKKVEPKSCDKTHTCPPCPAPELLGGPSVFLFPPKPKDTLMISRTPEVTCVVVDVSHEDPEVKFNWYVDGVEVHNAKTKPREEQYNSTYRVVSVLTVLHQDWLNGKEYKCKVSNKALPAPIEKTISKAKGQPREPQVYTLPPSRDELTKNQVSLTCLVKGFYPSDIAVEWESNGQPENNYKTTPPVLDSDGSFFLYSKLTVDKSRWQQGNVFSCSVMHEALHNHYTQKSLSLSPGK
substance,measurement,setting,value
Fluorescein-Ahx-DCAWHLGELVWCT-NH2 (disulfide) [Fc-III probe],"Polarization dynamic range, difference between bound and free probe (Δ mP)","human IgG [1]; 96-well plate, Ex 485 nm/Em 535 nm",260 mP
same,Lowest IgG concentration required to produce half-maximal response,human IgG [1]; fluorescence polarization,0.001 g/L
same,Detection limit,"murine-IgG1; murine IgG1, 100 nM probe in CHO-CCF",0.1 g/L
same,Detection limit for murine IgG1 relative to human IgG,murine-IgG1; murine IgG1 versus human IgG,1000 times
same,Fluorescence intensity increase on addition of HPβCD,[2],2.1 fold
same,"Polarization changes, human IgG versus adalimumab biosimilar",polyclonal human IgG [3],nearly identical fluorescence polarization changes
same,Fluorescence intensity increase,"polyclonal human IgG [4]; 100 nM probe in CHO-CCF, 2.5 g/L human IgG",~ 1.8 fold
same,Limit of detection compared with HPLC or ELISA,polyclonal human IgG [4]; IgG in CHO-CCF,comparable to those of HPLC or ELISA
same,Limit of detection by fluorescence intensity,"polyclonal human IgG [4]; human IgG, 100 nM probe in CHO-CCF, signal > blank intensity + 3StdDev of blank",0.00025 g/L
same,"Binding affinity for IgG, Fc-III versus SpG",IgG [5],comparable binding affinity for IgG
same,Fold increase in fluorescence intensity at lowest IgG concentration,"human IgG [6]; 25 nM probe, 0.00025 g/L IgG",1.16 fold
same,Linear quantitation range (IgG concentration),"human IgG [6]; 2000 nM Fc-III probe, listed as fluorescein labeled Fc-III",0.025 to 0.1 g/L
same,Binding to murine IgG1,murine IgG1,binds relatively poorly
same,Fluorescence intensity increase,"[7]; 100 nM probe in CHO-CCF, 2.5 g/L adalimumab (IgG1 mAb)",~ 1.8 fold
same,Adalimumab biosimilar detected down to,"[7]; CHO cell culture fluid, fluorescence intensity",100 ng/mL
same,Binding of human IgG (subtypes 1–4) to Fc-III relative to pure IgG1,human IgG [8],binds Fc-III less well than pure IgG1
"SpA: unlabeled Staphylococcal protein A, competitor binding to the same location on Fc as Fc-III",Fluorescence intensity of Fc-III/IgG mixture with 500 nM SpA,human-IgG; 500 nM SpA,fell to that of free Fc-III probe
same,Effect of unlabeled SpA on emission intensity of IgG/Fc-III probe mixture,human-IgG; SpA 0.02 nM to 1 µM in PBS,markedly diminished
"fluorescein-labeled protein A (SpA): fluorescein-labeled protein A, literature comparison",IgG binding-induced fluorescence enhancement of fluorescein-labeled protein A,IgG [9],IgG binding-induced fluorescence enhancement
